The text below walks through data of ChEMBL document CHEMBL3603735 (J Med Chem, 2015).

Assay [1] has as its target Neuronal acetylcholine receptor; alpha4/beta2 (Rattus norvegicus, UniProt P09483+P12390). Briefly: Displacement of [3H]epibatidine from alpha4beta2 nAChR in rat cortex membranes by liquid scintillation counting method. The assay is classed as cell membranes. The essentials:
(§1)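 Rat hippocampus (α7) or cortex (α4β2) membranes. Ki obtained by simultaneous nonlinear least-squares fitting of three saturation plus three competition binding experiments per compound per subtype.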
Background: Loss of bound radioactivity is the signal in a displacement assay; it reports binding, not function.

Assay [2] deals with T1, Neuronal acetylcholine receptor; alpha3/beta4 (Homo sapiens, UniProt P30926+P32297). Briefly: Displacement of [3H]epibatidine from human alpha3beta4 nAChR expressed in HEK293 cell membranes by liquid scintillation counting method. An outline of the steps: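 Competition against [3H]epibatidine on membranes of human α3β4-transfected cells. Ki obtained by simultaneously fitting three independent saturation and three competition experiments per compound with nonlinear least squares.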
T1 sequence (P30926 whole entry): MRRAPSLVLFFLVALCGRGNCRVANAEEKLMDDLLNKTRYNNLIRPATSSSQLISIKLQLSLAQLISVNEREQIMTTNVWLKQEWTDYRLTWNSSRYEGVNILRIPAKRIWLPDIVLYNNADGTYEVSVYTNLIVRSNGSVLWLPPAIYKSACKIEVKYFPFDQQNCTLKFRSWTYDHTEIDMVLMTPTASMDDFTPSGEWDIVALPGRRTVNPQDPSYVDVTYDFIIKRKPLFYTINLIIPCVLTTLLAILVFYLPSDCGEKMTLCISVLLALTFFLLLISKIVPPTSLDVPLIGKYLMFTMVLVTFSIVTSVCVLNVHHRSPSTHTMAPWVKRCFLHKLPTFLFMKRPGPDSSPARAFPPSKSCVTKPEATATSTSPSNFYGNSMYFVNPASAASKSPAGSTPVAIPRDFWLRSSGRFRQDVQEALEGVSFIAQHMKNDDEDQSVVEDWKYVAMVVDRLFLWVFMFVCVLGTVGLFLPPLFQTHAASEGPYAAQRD
T1 sequence (P32297 whole entry): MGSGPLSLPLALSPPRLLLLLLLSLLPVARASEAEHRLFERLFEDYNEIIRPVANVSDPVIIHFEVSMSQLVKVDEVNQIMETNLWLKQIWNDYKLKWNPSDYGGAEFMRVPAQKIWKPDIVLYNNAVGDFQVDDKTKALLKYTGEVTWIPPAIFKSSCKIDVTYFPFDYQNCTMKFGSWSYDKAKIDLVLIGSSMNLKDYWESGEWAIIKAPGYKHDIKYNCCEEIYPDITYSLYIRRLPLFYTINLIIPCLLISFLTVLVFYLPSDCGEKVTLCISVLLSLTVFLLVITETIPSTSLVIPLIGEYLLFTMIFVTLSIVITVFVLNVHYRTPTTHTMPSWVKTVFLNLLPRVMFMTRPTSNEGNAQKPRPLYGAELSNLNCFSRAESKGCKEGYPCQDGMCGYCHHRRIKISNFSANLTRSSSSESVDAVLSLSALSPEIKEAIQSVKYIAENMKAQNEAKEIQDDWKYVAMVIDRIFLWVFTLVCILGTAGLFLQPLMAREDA

Assay [3] concerns the target Neuronal acetylcholine receptor subunit alpha-7 (Rattus norvegicus, UniProt Q05941). Nature of the assay: Displacement of [125I]]-alpha-bungarotoxin from alpha7 nAChR in rat hippocampus membranes by liquid scintillation counting method. The assay is classed as cell membranes, Membrane. An outline of the steps: as §1
Assay [4] deals with T2, Neuronal acetylcholine receptor; alpha4/beta2 (Homo sapiens, UniProt P17787+P43681). Nature of the assay: Agonist activity at human alpha4beta2 nAChR expressed in rat GH4C1 cells assessed as induction of peak current amplitude at holding potential of -70 mV by whole-cell patch clamp assay relative to acetylcholine. Format: cell-based. The note with it: GH4-C1. The essentials:
(§2)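 Human α3β4 or α4β2 nAChR transiently transfected into rat anterior pituitary GH4C1 cells (0.5 μg each subunit cDNA, magnetofection). Whole-cell patch clamp at −70 mV holding potential, with gravity-driven fast perfusion. Agonist concentrations applied sequentially. Peak currents normalized to 1 mM ACh on the same cell. EC50, Imax and nH from Hill equation fit.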
(In general: In patch-clamp work, channel activity is measured electrically.)

Assay [5] concerns the target T2, Neuronal acetylcholine receptor; alpha4/beta2. Nature of the assay: Agonist activity at human alpha4beta2 nAChR expressed in rat GH4C1 cells assessed as induction of peak current amplitude at holding potential of -70 mV by whole-cell patch clamp assay. Format: cell-based, GH4-C1. The essentials:
as §2

In assay [6] the target is T1, Neuronal acetylcholine receptor; alpha3/beta4. Nature of the assay: Agonist activity at human alpha3beta4 nAChR expressed in rat GH4C1 cells assessed as induction of peak current amplitude at holding potential of -70 mV by whole-cell patch clamp assay relative to acetylcholine. The assay is classed as cell-based. To be noted: GH4-C1. The essentials: as §2
Assay [7] has as its target T2, Neuronal acetylcholine receptor; alpha4/beta2. Nature of the assay: Agonist activity at human alpha4beta2 nAChR in (alpha4)3(beta2)2 stoichiometry form relative to control. Format: protein-complex assay.
Assay [8] deals with T1, Neuronal acetylcholine receptor; alpha3/beta4. Briefly: Agonist activity at human alpha3beta4 nAChR expressed in rat GH4C1 cells assessed as induction of peak current amplitude at holding potential of -70 mV by whole-cell patch clamp assay. Format: cell-based, GH4-C1. The essentials: (§3)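 Human α3β4 or α4β2 subunit cDNAs (0.5 μg each) transiently transfected into rat GH4C1 cells by magnetofection. Whole-cell voltage clamp at −70 mV, 85−90% series-resistance compensation, fast gravity-perfusion exchanger. Agonist concentrations applied sequentially; peak currents normalized to 1 mM ACh on the same cell. EC50 and nH from Hill-equation fit where possible.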

In assay [9] the target is T2, Neuronal acetylcholine receptor; alpha4/beta2. Nature of the assay: Selectivity index, ratio of EC50 for human alpha3beta4 nAChR expressed in rat GH4C1 cells to EC50 for human alpha4beta2 nAChR expressed in rat GH4C1 cells. Format: cell-based. The note with it: GH4-C1. An outline of the steps: as §3

Structures are written as SMILES. pEC50, pKi: −log10 of the molar value.

Chain of Neuronal acetylcholine receptor subunit alpha-7 (Q05941 whole entry): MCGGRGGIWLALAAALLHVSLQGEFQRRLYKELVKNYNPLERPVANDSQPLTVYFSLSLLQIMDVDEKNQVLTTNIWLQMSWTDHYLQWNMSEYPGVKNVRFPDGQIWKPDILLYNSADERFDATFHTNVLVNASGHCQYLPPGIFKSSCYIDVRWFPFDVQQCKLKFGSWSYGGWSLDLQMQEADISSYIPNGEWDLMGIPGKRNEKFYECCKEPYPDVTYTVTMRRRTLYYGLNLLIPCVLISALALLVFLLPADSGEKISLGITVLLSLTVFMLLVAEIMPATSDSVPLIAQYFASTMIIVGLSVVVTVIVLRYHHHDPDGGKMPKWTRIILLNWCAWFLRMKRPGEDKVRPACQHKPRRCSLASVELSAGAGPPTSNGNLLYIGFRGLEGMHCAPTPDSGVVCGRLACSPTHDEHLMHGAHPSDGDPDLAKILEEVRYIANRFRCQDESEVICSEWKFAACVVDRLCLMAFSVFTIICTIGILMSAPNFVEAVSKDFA
Chain of Neuronal acetylcholine receptor; alpha4/beta2 (Rattus norvegicus, UniProt P09483+P12390) (P09483 whole entry): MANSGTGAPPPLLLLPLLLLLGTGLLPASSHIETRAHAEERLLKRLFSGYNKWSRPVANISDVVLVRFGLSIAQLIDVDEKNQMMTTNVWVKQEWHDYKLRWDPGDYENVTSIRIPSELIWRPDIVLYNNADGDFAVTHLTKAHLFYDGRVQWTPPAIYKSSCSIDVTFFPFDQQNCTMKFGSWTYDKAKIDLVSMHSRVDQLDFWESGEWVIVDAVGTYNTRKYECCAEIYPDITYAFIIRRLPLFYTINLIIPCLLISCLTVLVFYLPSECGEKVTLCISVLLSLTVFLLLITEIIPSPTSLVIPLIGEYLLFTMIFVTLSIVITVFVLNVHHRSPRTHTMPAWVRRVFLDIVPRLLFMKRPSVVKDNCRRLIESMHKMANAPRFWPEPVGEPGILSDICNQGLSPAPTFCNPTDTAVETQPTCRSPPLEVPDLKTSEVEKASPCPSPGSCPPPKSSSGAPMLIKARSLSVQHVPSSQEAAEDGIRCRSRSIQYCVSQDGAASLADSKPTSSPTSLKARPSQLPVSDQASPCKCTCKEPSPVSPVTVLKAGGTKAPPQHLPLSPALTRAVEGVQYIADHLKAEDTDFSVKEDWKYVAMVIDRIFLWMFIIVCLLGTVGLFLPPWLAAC
Chain of Neuronal acetylcholine receptor; alpha4/beta2 (Rattus norvegicus, UniProt P09483+P12390) (P12390 whole entry): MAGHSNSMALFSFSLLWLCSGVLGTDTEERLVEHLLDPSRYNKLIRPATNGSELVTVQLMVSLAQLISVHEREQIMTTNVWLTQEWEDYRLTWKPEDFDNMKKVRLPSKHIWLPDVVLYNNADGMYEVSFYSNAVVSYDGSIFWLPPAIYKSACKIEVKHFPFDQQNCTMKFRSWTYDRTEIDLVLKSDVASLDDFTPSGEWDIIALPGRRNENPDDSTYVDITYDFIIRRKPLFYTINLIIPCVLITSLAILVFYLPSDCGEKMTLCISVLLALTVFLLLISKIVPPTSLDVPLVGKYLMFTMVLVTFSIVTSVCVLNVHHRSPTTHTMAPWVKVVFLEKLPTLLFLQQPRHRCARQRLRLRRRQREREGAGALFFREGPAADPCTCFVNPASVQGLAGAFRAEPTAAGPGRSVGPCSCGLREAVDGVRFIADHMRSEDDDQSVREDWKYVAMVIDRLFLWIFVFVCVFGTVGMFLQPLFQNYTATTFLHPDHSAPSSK
T2 sequence (P17787 whole entry, the tested form may be a part): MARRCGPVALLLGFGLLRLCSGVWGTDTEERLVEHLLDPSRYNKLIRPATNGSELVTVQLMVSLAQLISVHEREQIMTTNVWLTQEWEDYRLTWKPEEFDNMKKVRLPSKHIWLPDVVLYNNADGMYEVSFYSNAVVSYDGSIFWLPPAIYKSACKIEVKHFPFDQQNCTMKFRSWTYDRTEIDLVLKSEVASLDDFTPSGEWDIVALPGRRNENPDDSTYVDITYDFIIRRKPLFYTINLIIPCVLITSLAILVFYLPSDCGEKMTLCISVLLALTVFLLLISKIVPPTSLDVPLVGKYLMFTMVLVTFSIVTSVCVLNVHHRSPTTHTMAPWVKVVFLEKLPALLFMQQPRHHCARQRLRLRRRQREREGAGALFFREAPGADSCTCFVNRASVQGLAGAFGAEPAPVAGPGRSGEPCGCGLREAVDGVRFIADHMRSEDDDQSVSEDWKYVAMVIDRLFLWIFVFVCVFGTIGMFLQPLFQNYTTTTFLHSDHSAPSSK
T2 sequence (P43681 whole entry, the tested form may be a part): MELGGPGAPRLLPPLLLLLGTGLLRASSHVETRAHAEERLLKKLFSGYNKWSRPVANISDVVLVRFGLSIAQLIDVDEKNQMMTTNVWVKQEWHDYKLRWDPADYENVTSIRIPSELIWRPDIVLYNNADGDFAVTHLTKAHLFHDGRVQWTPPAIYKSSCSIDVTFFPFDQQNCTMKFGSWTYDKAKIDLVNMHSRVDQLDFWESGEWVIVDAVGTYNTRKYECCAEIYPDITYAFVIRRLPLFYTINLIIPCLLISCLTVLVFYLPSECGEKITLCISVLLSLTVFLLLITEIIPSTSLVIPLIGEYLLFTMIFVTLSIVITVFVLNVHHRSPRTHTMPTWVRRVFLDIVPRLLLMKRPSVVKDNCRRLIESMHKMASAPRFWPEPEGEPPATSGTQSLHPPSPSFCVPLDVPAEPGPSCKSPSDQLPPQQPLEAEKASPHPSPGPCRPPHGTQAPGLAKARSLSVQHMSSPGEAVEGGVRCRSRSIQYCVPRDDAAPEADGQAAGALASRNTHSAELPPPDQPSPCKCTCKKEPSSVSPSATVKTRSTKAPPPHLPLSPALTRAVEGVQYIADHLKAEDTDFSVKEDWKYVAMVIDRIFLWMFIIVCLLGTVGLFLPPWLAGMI

Consider `COc1ccc(O)cc1OC[C@@H]1CCCN1`, for which the pKi is 5.97 in assay [1] and 5.11 in assay [2].
Regarding `COc1ncccc1OC[C@@H]1CCCN1C`, the pKi in [1] was 5.14; in [2], 6.10.
With `CN1CC[C@H]1COc1ccccc1`, the pKi in assay [1] is 7.00.
Turning to `CN1CCC[C@H]1COc1cncc(O)c1`, the pKi was 8.43 in [1], 6.49 in assay [3] and 6.63 in [2]. The Imax in assay [4] worked out at 661%; in assay [6], 15%. Also, the pEC50 in assay [5] is 4.14.
Compound `c1ccc(OC[C@@H]2CCN2)cc1` had a pKi in [1] of 7.28.
For `COc1ccccc1OC[C@@H]1CCCN1`, the pKi in assay [1] is 4.27; in assay [2] it was 5.44.
`C[C@H](Oc1cccc(O)c1)[C@@H]1CCCN1C`: the figures for the pKi in assay [1], in assay [3] and in [2] were 6.72, 6.13 and 6.12, respectively.
With `OCCCCC#Cc1cncc(OC[C@@H]2CCN2)c1`, the Imax is 39% in assay [4] and 24% in [6]. The pEC50 in assay [5] was 9.57. The same compound displayed an Efficacy in assay [7] of 6%.
Regarding `Oc1cccc(OC[C@@H]2CCN2)c1`, the pKi in assay [1] was 8.15; in [3], 5.92; in assay [2] it was 7.40.
`C[C@@H](Oc1cccnc1)[C@@H]1CCCN1C` (racemic): the pKi in assay [1] was 7.57; in assay [3], 6.41; in assay [2], 5.30. Besides, the values for the Imax in assay [4] and in assay [6] were 39% and 7%, respectively. In addition, the pEC50 in [5] was 7.89.
`COc1ccncc1OC[C@@H]1CCCN1C`: the negative logarithm of the Ki (pKi) in [1] was 6.59; in assay [3] it was 5.03; in assay [2], 5.68.
With `COc1ccncc1OC[C@@H]1CCCN1`, the pKi in [1] is 6.21; in assay [3] it was 4.67; in [2], 5.54.
The corresponding values for `Oc1cccc(OC[C@@H]2CCCN2)c1` are 6.39, 6.67 and 5.42.
The like results for `C[C@@H](Oc1ccccc1)[C@@H]1CCCN1C` (racemic) were, in that order, 5.81, 4.82 and 5.89.
With `COc1ccccc1OC[C@@H]1CCCN1C`, the pKi in assay [1] is 5.03; in [2], 6.13.
In the case of `CN1CC[C@H]1COc1cccc(O)c1`, the pKi in assay [1] is 8.07; in [3] it was 7.54; in [2] it was 6.99. The Imax was 131% in [4] and 57% in [6]. For the same compound, the pEC50 in assay [8] is 5.04.
Consider `CN1CCC[C@H]1[C@@H]1COc2ccc(O)cc2O1`, for which the Imax in assay [4] is 29%; in [6] it was 28%. The pEC50 in assay [5] was 6.52; in [8], 4.77. In [9], the Ratio EC50 was found to be 57.
Consider `CC(Oc1ccccc1)C1CCCN1C` (mixture of isomers), for which the pKi in assay [1] was 5.34; in [3] it was 5.05; in assay [2], 5.85.
For the compound `COc1ccc(O)cc1OC[C@@H]1CCCN1C`, the values for the pKi in [1], in [3] and in assay [2] were 7.72, 5.94 and 6.57, respectively. Besides, the Imax in assay [4] is 17%; in assay [6], 7%.
For the compound `Oc1cncc(OC[C@@H]2CCCN2)c1`, the pKi in [1] is 8.60; in assay [3], 5.46; in [2], 7.00.
For the compound `CN1CCC[C@H]1COc1cccc(O)c1`, the pKi in assay [1] was 8.96; in assay [3], 6.92; in assay [2], 7.13. For the same compound, the figures for the Imax in assay [4] and in assay [6] were 162% and 85%, respectively. Moreover, the pEC50 in assay [5] was 5.36; in [8], 5.05.
Turning to `COc1ncccc1OC[C@@H]1CCCN1`, the pKi in assay [1] was 5.05; in assay [2], 5.28.
Consider `C[C@@H](Oc1cccc(O)c1)[C@@H]1CCCN1C` (racemic), for which the pKi was 7.95 in assay [1], 7.24 in [3] and 6.59 in assay [2].
On to `C[C@H](Oc1cccnc1)[C@@H]1CCCN1C`, for which the pKi in assay [1] is 6.06; in assay [3], 5.21; in assay [2] it was 5.25.

Broadly, the pKi is −log10 of the Ki, conventionally taken in molar units. As usually defined, the pEC50 is the negative decadic logarithm of the EC50, by convention in mol/L.
